From PubChem
This is a sample that favours compounds with a hit; in the whole collection about 3.5% have one here.
MrgX1 ag: activates human MrgX1 receptor signaling; B-score at 10 µM; AID 588627; actives 0.44% (n = 310,000); MrgX1-HEK293 cells, Fluo-4 calcium fluorescence, agonist mode; active compounds read high;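 active = calcium response B-score plate-corrected fluorescence ratio at least 3 library SD, with starting fluorescence B-score inside 5 SD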
Target sequence (Q96LB2 whole entry, looked up): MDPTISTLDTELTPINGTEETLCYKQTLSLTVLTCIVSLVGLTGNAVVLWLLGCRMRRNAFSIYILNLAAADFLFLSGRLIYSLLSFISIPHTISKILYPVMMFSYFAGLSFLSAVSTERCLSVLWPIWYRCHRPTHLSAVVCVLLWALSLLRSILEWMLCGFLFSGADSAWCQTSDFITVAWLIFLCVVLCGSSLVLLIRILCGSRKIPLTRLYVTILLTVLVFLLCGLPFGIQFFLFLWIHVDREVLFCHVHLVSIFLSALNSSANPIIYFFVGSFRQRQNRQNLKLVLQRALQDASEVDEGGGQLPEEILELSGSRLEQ
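System – MrgX1-expressing HEK293 cells · Incubation – cells plated overnight, dye loaded 0.5 h 37 °C, 0.5 h room temperature · Technique – kinetic Fluo-4 NW fluorescence of intracellular calcium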
MrgX1 allo act: human MrgX1 positive allosteric modulation, primary screen. MrgX1-HEK293, Fluo-4 calcium flux, FDSS; active compounds read high. actives 0.63% (n = 310,000). Q96LB2. B-score at 10 µM;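 active = plate-corrected calcium response at least 3 library SD above typical, normal starting fluorescence, not activating the receptor alone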;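 note: compound read alongside a low EC10 to EC30 dose of BAM8-22 agonist; peak minus trough fluorescence over baseline measured at the second addition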
RGS4 pot: RGS4 potentiation or activation | HEK293 M3R/inducible RGS4, carbachol calcium flux Fluo4; active compounds read low | B-score at 10 µM | actives 0.92% (n = 310,000) | AID 463111;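 active = B-score of the integrated calcium signal more than 4 SD below the library mean, with starting fluorescence not abnormally high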;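 note: negative B-score means reduced calcium response which marks RGS4 activation or potentiation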
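Test system: HEK293 cells with stable M3R and inducible RGS4; also added: carbachol at ECmax as muscarinic agonist stimulus; schedule: dye loading 30 min 37 °C, buffer rest 30 min RT; technique: kinetic calcium fluorescence imaging with Fluo4-AM dye, 2 µM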
MrgX1 antagonist: antagonists of human MrgX1 receptor | MRGX1-HEK293 calcium flux, Fluo-4, BAM8-22 antagonism; active compounds read low | B-score at 10 µM | actives 1.3% (n = 310,000) | AID 588676;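 active = calcium-response B-score plate-corrected more than 3 library SD below zero, starting fluorescence within 5 deviations, no agonist response on first addition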;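 note: peak minus trough fluorescence over baseline after final BAM8-22 challenge near maximal dose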
RGS4 inh: inhibitors of human RGS4 | P49798 | actives 0.45% (n = 310,000) | HEK293 M3R/RGS4 inducible, Fluo-4 calcium flux; active compounds read high; triggered by carbachol at its EC20 | B-score at 10 µM;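 active = B-score, a plate-corrected calcium signal, over three deviations above library mean, with baseline fluorescence within five deviations of library mean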;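 note: RGS4 expression induced by doxycycline in cells with stable M3 receptor; B-score is computed from the integrated fluorescence ratio over baseline after carbachol; higher B-score means a larger calcium signal and so more RGS4 inhibition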
Target sequence (P49798 whole entry, looked up): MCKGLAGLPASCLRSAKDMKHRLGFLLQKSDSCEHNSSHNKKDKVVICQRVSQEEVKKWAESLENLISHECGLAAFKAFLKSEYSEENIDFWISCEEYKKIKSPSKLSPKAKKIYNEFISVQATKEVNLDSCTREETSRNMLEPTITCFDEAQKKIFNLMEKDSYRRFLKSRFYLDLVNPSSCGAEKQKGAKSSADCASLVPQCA
RGS4 block valid: validation of RGS4 inhibitors; calcium response, % at 10 µM; shares compounds with RGS4 inh; HEK293 M3R/RGS4, carbachol calcium Fluo-4 fluorescence; carbachol added at its EC20; 0 = buffer wells, 100 = carbachol control; actives 65% (n = 1,700);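 active = duplicate-averaged calcium response above the buffer-only control mean plus 5 SD of those controls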;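 note: integrated fluorescence ratio F max minus min over baseline F0; higher response in RGS4-induced cells means RGS4 inhibition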
RGS4 uninduced: non-induced cell nonspecific activity of RGS4 inhibitors; shares compounds with RGS4 inh; HEK293 M3R non-induced, carbachol calcium Fluo-4; submaximal (EC20) carbachol stimulus; buffer wells 0%, carbachol control wells 100%; activity (percent), % at 10 µM; actives 20% (n = 1,900); call rule not given here;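 note: RGS4 induction absent so cells express M3R without RGS4; higher means more calcium signal and flags a non-specific hit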
RGS4 inh ctr2: second counter-screen for RGS4 inhibitors: non-induced cells without carbachol; shares compounds with RGS4 inh; HEK293 M3R/RGS4 non-induced, Fluo-4 calcium, no carbachol; normalised: buffer wells 0%, carbachol wells 100%; calcium response (agonist-mode artifact), % at 10 µM; actives 22% (n = 1,900);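 active = duplicate-averaged calcium rise in uninduced cells above buffer wells' mean plus 5 SD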
* = called active by the depositor.

How did Cc1cccc(N2C(=O)NC(=O)/C(=C\C=C\c3ccco3)C2=O)c1 do in these assays?
MrgX1 ag: 57*; MrgX1 allo act: inactive; RGS4 pot: inactive; MrgX1 antagonist: inactive; RGS4 inh: 17*; RGS4 block valid: 49%*; RGS4 uninduced: 64%*; RGS4 inh ctr2: 88%*

What do the screens show for `CNc1cc(Cl)c2nonc2c1[N+](=O)[O-]`?
RGS4 pot: inactive; RGS4 inh: 17*; RGS4 block valid: 54%*; RGS4 uninduced: inactive; RGS4 inh ctr2: inactive

How did CN(C)c1ccc(/C=C/[N+](=O)[O-])cc1 do in these assays?
MrgX1 ag: inactive; MrgX1 allo act: inactive; RGS4 pot: inactive; MrgX1 antagonist: inactive; RGS4 inh: 19*; RGS4 block valid: 54%*; RGS4 uninduced: inactive; RGS4 inh ctr2: 76%*

What do the screens show for `COc1ccc(CN2C(=O)NC(=O)/C(=C\c3ccco3)C2=O)cc1`?
MrgX1 ag: inactive; MrgX1 allo act: inactive; RGS4 pot: inactive; MrgX1 antagonist: inactive; RGS4 inh: inactive

How did Nc1nc(SCCC(F)=C(F)F)n[nH]1 do in these assays?
MrgX1 ag: inactive; MrgX1 allo act: inactive; RGS4 pot: inactive; MrgX1 antagonist: inactive; RGS4 inh: inactive

Results for CCCc1[nH]nc2c1C1(C(=O)N(CC(N)=O)c3ccccc31)C(C(=O)OC)=C(N)O2 (stereo unspecified) ?
MrgX1 ag: inactive; MrgX1 allo act: inactive; RGS4 pot: inactive; MrgX1 antagonist: inactive; RGS4 inh: inactive; RGS4 block valid: inactive; RGS4 uninduced: inactive; RGS4 inh ctr2: inactive

What do the screens show for `CC1(C)N=C(c2ccccc2)[C@@H]2C(c3ccc([N+](=O)[O-])cc3)N21` (stereo partly specified)?
MrgX1 ag: inactive; MrgX1 allo act: inactive; RGS4 pot: inactive; MrgX1 antagonist: inactive; RGS4 inh: inactive

What do the screens show for `C[C@H]1CCC[C@H](O)CCCCCc2cc(O)cc(O)c2C(=O)O1`?
MrgX1 ag: inactive; MrgX1 allo act: inactive; RGS4 pot: inactive; MrgX1 antagonist: inactive; RGS4 inh: inactive

How did CN1CCc2cc(O)cc3c2[C@H]1Cc1ccc(O)c(O)c1-3 do in these assays?
MrgX1 ag: inactive; MrgX1 allo act: inactive; RGS4 pot: inactive; MrgX1 antagonist: inactive; RGS4 inh: 7.3*; RGS4 block valid: 30%*; RGS4 uninduced: inactive; RGS4 inh ctr2: inactive

What do the screens show for `Nc1c(C(=O)NCc2ccco2)c2nc3ccccc3nc2n1CCN1CCCCC1`?
MrgX1 ag: inactive; MrgX1 allo act: inactive; RGS4 pot: inactive; MrgX1 antagonist: inactive; RGS4 inh: inactive; RGS4 block valid: inactive; RGS4 uninduced: inactive; RGS4 inh ctr2: 12%*

How did COC1=CC(=O)O[C@@H](/C=C/c2ccccc2)C1 do in these assays?
MrgX1 ag: inactive; MrgX1 allo act: inactive; MrgX1 antagonist: inactive

How did CCC1(CC)C(=O)N(C)C(=O)NC1=NC do in these assays?
MrgX1 ag: inactive; MrgX1 allo act: inactive; RGS4 pot: inactive; MrgX1 antagonist: inactive; RGS4 inh: inactive

Results for CCn1c(C)c(C(=O)Nc2ccc(OC)cc2)c2cc(OC)ccc21 ?
MrgX1 ag: inactive; MrgX1 allo act: inactive; RGS4 pot: inactive; MrgX1 antagonist: inactive; RGS4 inh: inactive

How did C[C@H]1CC[C@@H]2N(C1)C[C@H]1[C@@H]3C[C@H]4[C@@H](CC(=O)[C@H]5C[C@@H](O)CC[C@@]54C)[C@@H]3CC[C@H]1[C@]2(C)O do in these assays?
MrgX1 ag: inactive; MrgX1 allo act: inactive; RGS4 pot: inactive; MrgX1 antagonist: inactive; RGS4 inh: inactive

How did Cc1ccc(OP(=O)(NC(C)c2ccccc2)Oc2ccc(C)cc2)cc1 (stereo unspecified) do in these assays?
MrgX1 ag: inactive; MrgX1 allo act: inactive; RGS4 pot: inactive; MrgX1 antagonist: inactive; RGS4 inh: inactive

What do the screens show for `COc1ccc(N2C(=O)NC(=O)/C(=C\c3ccc([N+](=O)[O-])s3)C2=O)cc1`?
MrgX1 ag: inactive; MrgX1 allo act: inactive; RGS4 pot: inactive; MrgX1 antagonist: inactive; RGS4 inh: 5.2*; RGS4 block valid: 22%*; RGS4 uninduced: inactive; RGS4 inh ctr2: inactive

How did O=C(N/N=C/c1c(O)n(Cc2ccccc2)c(=O)[nH]c1=O)c1ccccc1O do in these assays?
MrgX1 ag: inactive; MrgX1 allo act: inactive; RGS4 pot: inactive; MrgX1 antagonist: inactive; RGS4 inh: 6.9*; RGS4 block valid: 12%*; RGS4 uninduced: inactive; RGS4 inh ctr2: inactive

How did CN(c1ccc(OCC(=O)N2CCN(C/C=C/c3ccccc3)CC2)cc1)S(=O)(=O)c1cccs1 do in these assays?
MrgX1 ag: inactive; MrgX1 allo act: inactive; RGS4 pot: inactive; MrgX1 antagonist: inactive; RGS4 inh: inactive

Results for COc1cc(/C=C/[N+](=O)[O-])ccc1OC(=O)c1cccnc1 ?
MrgX1 ag: inactive; MrgX1 allo act: inactive; RGS4 pot: inactive; MrgX1 antagonist: inactive; RGS4 inh: 49*; RGS4 block valid: 113%*; RGS4 uninduced: 45%*; RGS4 inh ctr2: 26%*

What do the screens show for `Cc1ccc(Sc2ccc(C=C3C(=O)N(C)C(=O)N(C)C3=O)o2)cc1`?
MrgX1 ag: inactive; MrgX1 allo act: inactive; RGS4 pot: inactive; MrgX1 antagonist: inactive; RGS4 inh: inactive; RGS4 block valid: inactive; RGS4 uninduced: inactive; RGS4 inh ctr2: 80%*

Results for O=C1NC(=O)C(=Cc2ccc(Sc3ccccc3)o2)C(=O)N1 ?
MrgX1 ag: inactive; MrgX1 allo act: inactive; RGS4 pot: inactive; MrgX1 antagonist: inactive; RGS4 inh: 9.9*; RGS4 block valid: 5.0%*; RGS4 uninduced: inactive; RGS4 inh ctr2: 29%*

Results for Cc1cc(N2CCCCC2)ccc1C=C1C(=O)N(C)C(=S)N(C)C1=O ?
MrgX1 ag: inactive; MrgX1 allo act: inactive; RGS4 pot: inactive; MrgX1 antagonist: inactive; RGS4 inh: inactive

Results for C=CCN1C(=O)/C(=C/c2ccc3c(c2)CCCN3CCC)C(=O)NC1=S ?
MrgX1 ag: inactive; MrgX1 allo act: inactive; RGS4 pot: inactive; MrgX1 antagonist: inactive; RGS4 inh: inactive

What do the screens show for `CCOP(=O)(OCC)C(O)c1ccc(OC)cc1` (stereo unspecified)?
MrgX1 ag: inactive; MrgX1 allo act: inactive; RGS4 pot: inactive; MrgX1 antagonist: inactive; RGS4 inh: inactive

How did Clc1ccccc1CN1CCN(c2ccccc2)CC1 do in these assays?
MrgX1 ag: inactive; MrgX1 allo act: inactive; RGS4 pot: inactive; MrgX1 antagonist: inactive; RGS4 inh: inactive
